From ChEMBL document CHEMBL1127424, “7-azetidinylquinolones as antibacterial agents. 2. Synthesis and biological activity of 7-(2,3-disubstituted-1-azetidinyl)-4-oxoquinoline- and -1,8-naphthyridine-3-carboxylic acids. Properties and structure-activity relationships of quinolones with an azetidine moiety” (J Med Chem, 1994)
In brackets after ≈: the same amount, converted by molar mass.

Key:
[1] = AUC (0-4 hr) ug/ml/h; type: ADME, cell-free; parameters: time < 4 hr; concentration or dose not given beside the values; conditions: plasma
Summary of the method: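 Mice dosed once orally at 50 mg/kg; blood taken from groups of six mice at 0.5, 1, 2 and 4 h. Serum drug assayed by disk agar diffusion bioassay (Bacillus subtilis ATCC 6633 on Seed Agar, 37 °C, 18 h), giving total activity.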

[2] = Measured ionization constant (pKa); type: physicochemical; conditions: read-out: pKa1
Summary of the method: (§1)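 Spectrophotometric titration at 20 ± 1 °C, 0.1 M ionic strength, pH varied with H2SO4 or NaOH made up in the compound stock. Absorbance followed at compound-specific wavelengths chosen from 200–400 nm scans. pKa1 and pKa2 taken as the inflection points of the two-step absorbance vs pH curve.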

[3] = Dissociation constant (pKa); type: physicochemical; conditions: read-out: pKa2; summary of the method: as §1
[4] = HPLC capacity factor (k'); type: ADME
Summary of the method: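 Ion-pair reversed-phase HPLC on ODS-2 (10 μm) at 45 °C. Mobile phase: 10 mM sodium heptanesulfonate plus 50 mM KH2PO4 (pH 3.5)–methanol 45:55, 1 mL/min. Samples at 100 μg/mL in DMF, injected in duplicate, UV 280 nm. k' = (tR − t0)/t0.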

[5] = Solubility (buffer pH 7.4); type: physicochemical; conditions: read-out: S
Summary of the method: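 Excess solid shaken in 0.05 M phosphate buffer pH 7.4 for 24 h at 25 °C. Suspension filtered through 0.22 μm, discarding the first portion. Filtrate diluted in 0.1 N HCl or 0.1 N NaOH and read by UV at the compound's absorbance maximum.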

Bacillus cereus = test: In vitro minimum inhibitory concentration for Bacillus cereus ATCC 11778; type: functional
Summary of the method: (§2)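 Serial 2-fold agar dilution in Mueller Hinton medium, run alongside a reference quinolone. Inoculum adjusted to 10⁸ cfu/mL; compound range 0.007–16 μg/mL.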

Bacillus subtilis = test: In vitro minimum inhibitory concentration for Bacillus subtilis ATCC 6633; type: functional; summary of the method: as §2
Escherichia coli [6] = test: In vitro minimum inhibitory concentration for Escherichia coli ATCC 10799; type: functional; summary of the method: as §2
Enterobacter cloacae = test: In vitro minimum inhibitory concentration for Enterobacter cloacae ATCC 23355; type: functional
Klebsiella pneumoniae = test: In vitro minimum inhibitory concentration to inhibit Klebsiella pneumoniae ATCC 10031; type: functional; summary of the method: as §2
Mus musculus [7] = test: Evaluation of efficacy on systemic infections Escherichia coli HM-42, after oral administration in mice; type: functional
Summary of the method: (§3)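 Single oral dose given immediately after infection, one of four doses per group, chosen from in vitro activity. Survival scored after one week. ED50 (total mg/kg protecting 50%) interpolated from survival rates.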

Mus musculus [8] = test: Evaluation of efficacy on systemic infections Pseudomonas aeruginosa HS-116, after oral administration in mice; type: functional; summary of the method: as §3
Mus musculus [9] = test: Evaluation of efficacy on systemic infections Staphylococcus aureus HS-93, after oral administration in mice; type: functional; summary of the method: as §3
Morganella morganii = test: In vitro minimum inhibitory concentration for Morganella morganii ATCC 8019; type: functional; summary of the method: as §2
Proteus vulgaris = test: In vitro minimum inhibitory concentration for Proteus vulgaris ATCC 8427; type: functional; summary of the method: as §2
[10] = tested on: Staphylococcus epidermidis; test: In vitro minimum inhibitory concentration for Staphylococcus epidermidis ATCC 155-1; type: functional; summary of the method: as §2
Staphylococcus aureus = test: In vitro minimum inhibitory concentration for Staphylococcus aureus ATCC 25178; type: functional; summary of the method: as §2
Enterococcus faecalis [11] = test: In vitro minimum inhibitory concentration for Streptococcus faecalis ATCC 10541; type: functional; summary of the method: as §2
Pseudomonas aeruginosa = test: In vitro minimum inhibitory concentration for Pseudomonas aeruginosa ATCC 10145; type: functional; summary of the method: as §2
[12] = Measured inonisation constant (pKa); type: physicochemical; conditions: read-out: pKa2; summary of the method: as §1
Escherichia coli [13] = test: In vitro minimum inhibitory concentration to inhibit Escherichia coli ATCC 10799; type: functional
Summary of the method: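 Serial 2-fold agar dilution on Mueller Hinton medium, run alongside 1b as comparator. Inoculum adjusted to 10⁸ cfu/mL; compound range 0.007 to 16 μg/mL. Incubated 37 °C for 18 h. MIC taken as the lowest concentration preventing visible growth.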

Enterococcus faecalis [14] = test: microbe, parasite or virus in culture; conditions: ATCC 10541

SMILES | AUC [1] [ng·h/mL] | pKa [2] | pKa [3] | Log k' [4] | solubility [5] [µg/mL] | MIC (Bacillus cereus) [µg/mL] | MIC (Bacillus subtilis) [µg/mL] | MIC (Escherichia coli [6]) [µg/mL] | MIC (Enterobacter cloacae) [µg/mL] | MIC (Klebsiella pneumoniae) [µg/mL] | ED50 (Mus musculus [7]) [mg/kg] | ED50 (Mus musculus [8]) [mg/kg] | ED50 (Mus musculus [9]) [mg/kg] | MIC (Morganella morganii) [µg/mL] | MIC (Proteus vulgaris) [µg/mL] | MIC [10] [µg/mL] | MIC (Staphylococcus aureus) [µg/mL] | MIC (Enterococcus faecalis [11]) [µg/mL] | MIC (Pseudomonas aeruginosa) [µg/mL] | further results
C[C@H]1[C@H](N)CN1c1c(F)cc2c(=O)c(C(=O)O)cn(C3CC3)c2c1Cl | 5200 | 6.04 | 8.47 | 0.1361 | 12 (≈ 32.8 µM) | 0.03 (≈ 0.082 µM) | 0.03 (≈ 0.082 µM) | 0.007 (≈ 0.0191 µM) | 0.03 (≈ 0.082 µM) | 0.007 (≈ 0.0191 µM) | 2.8 | 38 | 9.6 | 0.03 (≈ 0.082 µM) | 0.03 (≈ 0.082 µM) | 0.03 (≈ 0.082 µM) | 0.03 (≈ 0.082 µM) | 0.06 (≈ 0.164 µM) | 0.12 (≈ 0.328 µM) | –
CCNC1CN(c2cc3c(cc2F)c(=O)c(C(=O)O)cn3C2CC2)C1 | – | 6.48 | – | – | – | – | – | – | – | – | – | – | – | – | – | – | – | – | – | pKa [12]: 8.62
C[C@H]1[C@H](N)CN1c1nc2c(cc1F)c(=O)c(C(=O)O)cn2C1CC1 | 27200 | 6.26 | 8.31 | -0.0304 | 20.3 (≈ 61.1 µM) | 0.06 (≈ 0.181 µM) | 0.03 (≈ 0.0903 µM) | 0.03 (≈ 0.0903 µM) | 0.03 (≈ 0.0903 µM) | 0.03 (≈ 0.0903 µM) | 3.5 | 95.4 | 13.8 | 0.03 (≈ 0.0903 µM) | 0.06 (≈ 0.181 µM) | 0.12 (≈ 0.361 µM) | 0.12 (≈ 0.361 µM) | 0.25 (≈ 0.752 µM) | 0.5 (≈ 1.5 µM) | –
C[C@H]1[C@H](N)CN1c1c(F)cc2c(=O)c(C(=O)O)cn(C3CC3)c2c1F | 24500 | 6.13 | 8.35 | 0.0755 | 23.2 (≈ 66.4 µM) | 0.06 (≈ 0.172 µM) | 0.03 (≈ 0.0859 µM) | 0.015 (≈ 0.0429 µM) | 0.03 (≈ 0.0859 µM) | 0.03 (≈ 0.0859 µM) | 2 | 22.1 | 9 | 0.03 (≈ 0.0859 µM) | 0.06 (≈ 0.172 µM) | 0.06 (≈ 0.172 µM) | 0.06 (≈ 0.172 µM) | 0.25 (≈ 0.716 µM) | 0.25 (≈ 0.716 µM) | –
CN[C@H]1CN(c2c(F)cc3c(=O)c(C(=O)O)cn(C4CC4)c3c2F)[C@@H]1C | 20800 | 6.13 | 8.5 | 0.292 | 13.1 (≈ 36.1 µM) | 0.06 (≈ 0.165 µM) | 0.03 (≈ 0.0826 µM) | 0.06 (≈ 0.165 µM) | 0.03 (≈ 0.0826 µM) | 0.03 (≈ 0.0826 µM) | 2.3 | 70.5 | 11.2 | 0.06 (≈ 0.165 µM) | 0.12 (≈ 0.33 µM) | 0.06 (≈ 0.165 µM) | 0.06 (≈ 0.165 µM) | 0.5 (≈ 1.38 µM) | 0.5 (≈ 1.38 µM) | –
CN[C@H]1CN(c2cc3c(cc2F)c(=O)c(C(=O)O)cn3C2CC2)[C@@H]1C | 10300 | 6.5 | 8.6 | 0.179 | 9.2 (≈ 26.6 µM) | 0.12 (≈ 0.347 µM) | 0.03 (≈ 0.0869 µM) | 0.06 (≈ 0.174 µM) | 0.03 (≈ 0.0869 µM) | 0.03 (≈ 0.0869 µM) | 2 | 80.4 | 23.3 | 0.06 (≈ 0.174 µM) | 0.12 (≈ 0.347 µM) | 0.06 (≈ 0.174 µM) | 0.12 (≈ 0.347 µM) | 0.25 (≈ 0.724 µM) | 0.5 (≈ 1.45 µM) | –
C[C@@H]1[C@@H](N(C)C)CN1c1cc2c(cc1F)c(=O)c(C(=O)O)cn2C1CC1 | 12100 | 6.29 | 7.9 | 0.668 | 96.3 (≈ 268 µM) | 0.5 (≈ 1.39 µM) | 0.06 (≈ 0.167 µM) | 0.5 (≈ 1.39 µM) | 0.5 (≈ 1.39 µM) | 0.06 (≈ 0.167 µM) | 4.5 | 135 | 62.1 | 0.5 (≈ 1.39 µM) | 0.5 (≈ 1.39 µM) | 0.12 (≈ 0.334 µM) | 0.25 (≈ 0.696 µM) | 4 (≈ 11.1 µM) | 4 (≈ 11.1 µM) | –
CCn1cc(C(=O)O)c(=O)c2cc(F)c(N3C[C@@H](N)[C@@H]3C)c(F)c21 | – | – | – | 0.0145 | – | 0.25 (≈ 0.741 µM) | 0.06 (≈ 0.178 µM) | – | 0.06 (≈ 0.178 µM) | 0.015 (≈ 0.0445 µM) | 4 | 56.3 | 5.1 | 0.06 (≈ 0.178 µM) | 0.25 (≈ 0.741 µM) | 0.12 (≈ 0.356 µM) | 0.25 (≈ 0.741 µM) | 1 (≈ 2.96 µM) | 1 (≈ 2.96 µM) | MIC (Escherichia coli [13]): 0.12 µg/mL (≈ 0.356 µM)
O=C(O)c1cn(C2CC2)c2cc(N3CCNCC3)c(F)cc2c1=O [CIPROFLOXACIN] | 2300 | – | – | – | – | 0.25 (≈ 0.754 µM) | 0.06 (≈ 0.181 µM) | – | – | – | 3 | 70.3 | 45.1 | 0.06 (≈ 0.181 µM) | 0.06 (≈ 0.181 µM) | 0.5 (≈ 1.51 µM) | 0.25 (≈ 0.754 µM) | – | 0.12 (≈ 0.362 µM) | MIC (Enterococcus faecalis [14]): 0.5 µg/mL (≈ 1.51 µM)
